According to ChEMBL document CHEMBL1124784, “Synthesis and bioactivity of a new class of rigid glutamate analogues. Modulators of the N-methyl-D-aspartate receptor” (1990):
Values joined by “and” are separate entries in the source; they are usually repeats but may differ in a detail not shown here. Equal values may be shown once.

Columns and labels:
[1] = tested on: Cerebellar granule neurone; assay: Influx of calcium in Cerebellar Granule Cells of rat after 10 min of incubation with compound; format: functional
How it was run: (§1)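 Cerebellar granule cells preincubated 15 min with 50 μM azetidine, then 10 min without (basal) or with 10 μM glutamate or 10 μM aspartate; 45Ca2+ influx measured. Percent stimulation relative to agonist alone (100%) after subtracting respective basal values; means ± SEM of four experiments.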

[2] = tested on: Cerebellar granule neurone; assay: Influx of calcium in Cerebellar Granule Cells of rat after 10 min of incubation with compound and 10 uM aspartate; format: functional; how it was run: as §1
[3] = tested on: Cerebellar granule neurone; assay: Stimulation caused by aspartate in Cerebellar Granule Cells over basal stimulation; format: functional, Rattus norvegicus; how it was run: as §1
[4] = tested on: Cerebellar granule neurone; assay: Influx of calcium in Cerebellar Granule Cells of rat after 10 min of incubation with compound and 10 uM glutamate; format: functional; how it was run: as §1
[5] = tested on: Cerebellar granule neurone; assay: Stimulation caused by Glutamate in Cerebellar Granule Cells over basal stimulation; format: functional, Rattus norvegicus; how it was run: as §1
[6] = tested on: Cerebellar granule neurone; assay: Ability to induce calcium uptake in cerebellar granule cells was determined at 50 uM concentration (control= 16+/-1.5); format: functional, Rattus norvegicus
How it was run: (§2)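 Rat cerebellar granule cells (8-day-old rats), cultured 8–9 days; HEPES saline pH 7.35 with 1.3 mM CaCl2, 45CaCl2 tracer 10 min, then azetidine 50 μM 15 min at 37 °C, then agonist 10 min. Kainate/quisqualate media held 1 mM MgCl2 and 10 μM CPP. Choline/EGTA wash stop; 45Ca uptake per mg protein.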

[7] = tested on: Cerebellar granule neurone; assay: Stimulation caused by Aspartate in Cerebellar Granule Cells at 50 uM concentration in presence of 100 uM kainate; format: functional, Rattus norvegicus; how it was run: as §2
[8] = tested on: Cerebellar granule neurone; assay: Stimulation caused by Aspartate in Cerebellar Granule Cells at 50 uM concentration in presence of 50 uM NMDA; format: functional, Rattus norvegicus; how it was run: as §2
[9] = species on record: Rattus norvegicus; assay: Effect on fractional [3H]GABA release from rat forebrain neurons in culture; format: functional
How it was run: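 Embryonic rat forebrain neurons cultured 8–9 days, loaded with 1 μCi/mL [3H]GABA 60–90 min at 37 °C, washed eight times at 5 min intervals in Mg2+-free HEPES saline, then agonist added; CGS 19755 (100 μM) where used added 5 min before. Evoked efflux minus basal, as fraction of remaining cell tritium (SDS-solubilized); 4–6 wells.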

[10] = tested on: Cerebellar granule neurone; assay: Ability to induce calcium uptake in cerebellar granule cells was determined at 50 uM concentration in presence of 100 uM quisqualate (control=15+/-1.2); format: functional, Rattus norvegicus; how it was run: as §2
[11] = species on record: Rattus norvegicus; assay: Effect on fractional [3H]GABA release from rat forebrain neurons in culture in the presence of 100 uM CGS 19755
[12] = tested on: Cerebellar granule neurone; assay: Ability to induce calcium uptake in cerebellar granule cells was determined at 50 uM concentration in presence of 10 uM aspartate (control = 43+/-2.9)
[13] = tested on: Cerebellar granule neurone; assay: Ability to induce calcium uptake in cerebellar granule cells was determined at 50 uM concentration in presence of 10 uM CPP (control= 5.4+/-0.3); format: functional, Rattus norvegicus; how it was run: as §2
[14] = tested on: Cerebellar granule neurone; assay: Ability to induce calcium uptake in cerebellar granule cells was determined at 50 uM concentration in presence of 1 uM glutamate (control= 39+/-3.8); format: functional, Rattus norvegicus; how it was run: as §2
[15] = tested on: Cerebellar granule neurone; assay: Stimulation caused by Aspartate in Cerebellar Granule Cells at 50 uM concentration in presence of 10 uM aspartate
[16] = tested on: Cerebellar granule neurone; assay: Ability to induce calcium uptake in cerebellar granule cells was determined at 50 uM concentration in presence of 50 uM NMDA (control = 91+/-6.5); format: functional, Rattus norvegicus; how it was run: as §2
[17] = tested on: Cerebellar granule neurone; assay: Stimulation caused by Aspartate in Cerebellar Granule Cells at 50 uM concentration in presence of 1 uM glutamate; format: functional, Rattus norvegicus; how it was run: as §2
[18] = tested on: Cerebellar granule neurone; assay: Stimulation caused by Aspartate in Cerebellar Granule Cells at 50 uM concentration in presence of 100 uM quisqualate; format: functional, Rattus norvegicus; how it was run: as §2
[19] = tested on: Cerebellar granule neurone; assay: Stimulation caused by Aspartate in Cerebellar Granule Cells at 50 uM concentration; format: functional, Rattus norvegicus; how it was run: as §2
[20] = tested on: Cerebellar granule neurone; assay: Ability to induce calcium uptake in cerebellar granule cells was determined at 50 uM concentration in presence of 100 uM kainate (control = 56+/-3.7); format: functional, Rattus norvegicus; how it was run: as §2
[21] = tested on: Cerebellar granule neurone; assay: Stimulation caused by Aspartate in Cerebellar Granule Cells at 50 uM concentration in presence of 10 uM CPP; format: functional, Rattus norvegicus; how it was run: as §2

`O=C(O)[C@@H]1CCN1` gave an Influx [1] of 16 nM/mg, an Influx [2] of 44.5 nM/mg and a Stimulation [3] of 105%.

For `O=C(O)[C@H]1C[C@@H](C(=O)O)N1Cc1ccccc1`, the Influx [1] was 15 nM/mg.

In the case of `COC(=O)[C@@H]1C[C@H](C(=O)OC)N1`, the Influx [1] is reported as 19 nM/mg.

With `NC(=O)[C@@H]1C[C@H](C(=O)O)N1` the Influx [1] was 20 nM/mg.

`CC(C)(C)OC(=O)[C@H]1C[C@@H](C(=O)O)N1` gave an Influx [1] of 15 nM/mg, an Influx [4] of 67 nM/mg and a Stimulation [5] of 144%. For the same compound, the Influx [2] was 52 nM/mg and the Stimulation [3] was 136%.

With `NC(=O)[C@@H]1C[C@H](C(N)=O)N1` the Influx [1] was 15 nM/mg.

With `COC(=O)[C@@H]1C[C@@H](C(=O)OC(C)(C)C)N1` the Influx [1] was 15 nM/mg, the Influx [4] was 52 nM/mg and the Stimulation [5] was 105%.

With `CC(=O)N1[C@@H](C(=O)O)C[C@H]1C(=O)O` the Influx [1] was 16 nM/mg.

`CCCCCCN1[C@@H](C(=O)O)C[C@H]1C(=O)O` showed an Influx [1] of 16 nM/mg.

`O=C(O)[C@H]1C[C@@H](CO)N1` was tested, and the Influx [1] was 19 nM/mg and the Influx [2] was 58 nM/mg.

`COC(=O)[C@H]1C[C@@H](C(=O)O)N1` showed an Influx [1] of 18 nM/mg.

For `O=C(O)[C@@H]1C[C@H](C(=O)O)N1`, the Influx [6] was 23 nM/mg, the Stimulation [7] was 93% and the Stimulation [8] was 151%. For the same compound, the Release [9] was 1.04%, the Influx [10] was 15 nM/mg and the Influx [1] was 25 nM/mg and 21 nM/mg. For the same compound, the Release [11] was -0.08%, the Influx [12] was 75 nM/mg and the Influx [13] was 4.9 nM/mg. For the same compound, the Influx [14] was 85 nM/mg, the Stimulation [15] was 193% and the Influx [4] was 92 nM/mg. It also gave a Stimulation [5] of 186%, an Influx [16] of 136 nM/mg and a Stimulation [17] of 268%. For the same compound, the Influx [2] was 68 nM/mg, the Stimulation [18] was 100% and the Stimulation [19] was 144%. The Influx [20] was 52 nM/mg, the Stimulation [3] was 175% and the Stimulation [21] was 91%.

With `CC(C)(C)OC(=O)[C@@H]1C[C@@H](C(=O)O)N1` the Influx [1] was 16 nM/mg, the Influx [4] was 51 nM/mg and the Stimulation [5] was 97%.

`COC(=O)[C@H]1C[C@@H](C(=O)OC(C)(C)C)N1` was tested, and the Influx [1] was 14 nM/mg, the Influx [4] was 54 nM/mg and the Stimulation [5] was 111%. For the same compound, the Influx [2] was 43 nM/mg and the Stimulation [3] was 107%.

`O=C(O)[C@@H]1C[C@@H](C(=O)O)N1` gave an Influx [1] of 14 nM/mg, an Influx [4] of 52 nM/mg and a Stimulation [5] of 106%.

For `C=C(C)[C@H]1CN[C@H](C(=O)O)[C@H]1CC(=O)O` [KAINIC ACID], the Release [9] was 2.65% and the Release [11] was 2.63%.

`CN[C@H](CC(=O)O)C(=O)O` [N-METHYL-D-ASPARTIC ACID (NMDA)] showed a Release [9] of 0.73% and a Release [11] of 0.09%.
